According to ChEMBL document CHEMBL4138171, “Design, synthesis and biological evaluation of novel aryldiketo acids with enhanced antibacterial activity against multidrug resistant bacterial strains” (Eur J Med Chem, 2018):

Experiments:
Assay type in all cases: functional
[1] = tested on: Staphylococcus aureus; experiment: Antibacterial activity against erythromycin-resistant Staphylococcus aureus RN4220 after 16 hrs by microdilution method; details: RN4220, 16 h
In short: (§1)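 Broth microdilution in cation-adjusted Mueller-Hinton broth (20 mg/l Ca2+, 10 mg/L Mg2+), inoculum 5×10^5 CFU/mL. Compounds in DMSO, solvent under 1% in well, tested over 0.12-128 µg/ml. […] Each determined at least twice; values converted to µmol/L.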

[2] = tested on: Staphylococcus aureus; experiment: Antibacterial activity against Staphylococcus aureus EMRSA-15 after 16 hrs by microdilution method; details: EMRSA-15, 16 h
In short: (§2)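 Broth microdilution in cation-adjusted Mueller-Hinton broth (20 mg/l Ca2+, 10 mg/L Mg2+), inoculum 5×10^5 CFU/mL. Compounds from DMSO stocks, final DMSO <1%, tested over 0.12–128 µg/ml. Incubated 37 °C and read visually after 16 h. MIC is the lowest concentration with no visible growth, determined at least twice and converted to µmol/L.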

[3] = tested on: Staphylococcus aureus; experiment: Antibacterial activity against Norfloxacin-resistant Staphylococcus aureus 1199B over-expressing NorA after 16 hrs by microdilution method; in short: as §1
[4] = tested on: Escherichia coli; experiment: Antibacterial activity against Escherichia coli NCTC 12241 after 16 hrs by microdilution method; details: NCTC 12241, 16 h; in short: as §2
[5] = tested on: Staphylococcus aureus; experiment: Antibacterial activity against tetracycline/methicillin-resistant Staphylococcus aureus XU212 after 16 hrs by microdilution method; details: XU212, 16 h; in short: as §1
[6] = tested on: Bacillus subtilis; experiment: Antibacterial activity against Bacillus subtilis NCTC 10400 after 16 hrs by microdilution method; details: NCTC 10400, 16 h; in short: as §2
[7] = tested on: Staphylococcus aureus; experiment: Antibacterial activity against methicillin-sensitive Staphylococcus aureus NCTC 12981 after 16 hrs by microdilution method; details: NCTC 12981, 16 h; in short: as §2
[8] = tested on: Staphylococcus aureus; experiment: Antibacterial activity against methicillin-resistant Staphylococcus aureus NCTC 13373 after 16 hrs by microdilution method; details: NCTC 13373, 16 h; in short: as §1
[9] = tested on: Enterococcus faecalis; experiment: Antibacterial activity against Enterococcus faecalis NCTC 12697 after 16 hrs by microdilution method; details: NCTC 12697, 16 h; in short: as §2

Structure (SMILES)	MIC [1]	MIC [2]	MIC [3]	MIC [4] [µg/mL]	MIC [5]	MIC [6]	MIC [7]	MIC [8]	MIC [9]
O=C(O)/C(O)=C/C(=O)c1ccc(-c2ccccc2)cc1	> 128 µg/mL	> 128 µg/mL	477 µM	> 128	> 128 µg/mL				
Cc1ccccc1C(=O)/C=C(\O)C(=O)O	> 128 µg/mL	> 128 µg/mL	> 128 µg/mL	> 128	> 128 µg/mL	> 128 µg/mL	> 128 µg/mL	> 128 µg/mL	> 128 µg/mL
CN1CCN(c2ccc(C(=O)/C=C(\O)C(=O)O)cc2)CC1	> 128 µg/mL	> 128 µg/mL	> 128 µg/mL	> 128	> 128 µg/mL	> 128 µg/mL	> 128 µg/mL	> 128 µg/mL	> 128 µg/mL
CC(C)(C)c1ccc(C(=O)/C=C(\O)C(=O)O)cc1	> 128 µg/mL	> 128 µg/mL	1030 µM	> 128	> 128 µg/mL				
O=C(O)/C(O)=C/C(=O)c1ccc(N2CCCC2)cc1	> 128 µg/mL	> 128 µg/mL	> 128 µg/mL	> 128	> 128 µg/mL	> 128 µg/mL	> 128 µg/mL	> 128 µg/mL	> 128 µg/mL
O=C(O)/C(O)=C/C(=O)c1ccc2c(c1)CCCC2	> 128 µg/mL	520 µM	520 µM	> 128	> 128 µg/mL	> 128 µg/mL	> 128 µg/mL	> 128 µg/mL	260 µM
Cc1cc(C(=O)/C=C(\O)C(=O)O)cc(C)c1O	> 128 µg/mL	> 128 µg/mL	> 128 µg/mL	> 128	> 128 µg/mL	> 128 µg/mL	> 128 µg/mL	> 128 µg/mL	> 128 µg/mL
CC(C)c1ccc(C(C)C)c(C(=O)/C=C(\O)C(=O)O)c1	464 µM	232 µM	232 µM	> 128	464 µM				
O=C(O)/C(O)=C/C(=O)c1ccc(-n2ccnc2)cc1	> 128 µg/mL	> 128 µg/mL	124 µM	> 128	496 µM	496 µM	> 128 µg/mL	248 µM	496 µM
Cc1cccc(C(=O)/C=C(\O)C(=O)O)c1	> 128 µg/mL	> 128 µg/mL	> 128 µg/mL	> 128	> 128 µg/mL	> 128 µg/mL	> 128 µg/mL	> 128 µg/mL	> 128 µg/mL
Cc1cc(C)c(C(=O)/C=C(\O)C(=O)O)cc1C	> 128 µg/mL	> 128 µg/mL	> 128 µg/mL	> 128	> 128 µg/mL	> 128 µg/mL	> 128 µg/mL	> 128 µg/mL	> 128 µg/mL
CC(C)c1cc(C(C)C)c(C(=O)CCC(=O)O)c(C(C)C)c1	> 128 µg/mL	> 128 µg/mL	> 128 µg/mL	> 128	> 128 µg/mL		> 128 µg/mL	> 128 µg/mL	
Cc1ccc(C(=O)/C=C(\O)C(=O)O)c(C)c1	> 128 µg/mL	> 128 µg/mL	> 128 µg/mL	> 128	> 128 µg/mL	> 128 µg/mL	> 128 µg/mL	> 128 µg/mL	> 128 µg/mL
CN(C)c1ccc(C(=O)/C=C(\O)C(=O)O)cc1	> 128 µg/mL	> 128 µg/mL	> 128 µg/mL	> 128	> 128 µg/mL	> 128 µg/mL	> 128 µg/mL	> 128 µg/mL	> 128 µg/mL
O=C(O)/C(O)=C/C(=O)c1cccc(C(F)(F)F)c1	> 128 µg/mL	> 128 µg/mL	> 128 µg/mL	> 128	> 128 µg/mL	> 128 µg/mL	> 128 µg/mL	> 128 µg/mL	> 128 µg/mL
COc1ccccc1C(=O)/C=C(\O)C(=O)O	> 128 µg/mL	> 128 µg/mL	> 128 µg/mL	> 128	> 128 µg/mL	> 128 µg/mL	> 128 µg/mL	> 128 µg/mL	> 128 µg/mL

Structure (SMILES)	MIC [1]	MIC [2]	MIC [3]	MIC [4] [µg/mL]	MIC [5]	MIC [6]	MIC [7]	MIC [8]	MIC [9]
CC(=O)c1cc(C2CCCCC2)ccc1C1CCCCC1	225 µM	225 µM	450 µM	> 128	225 µM		450 µM	450 µM	
O=C(O)CCC(=O)c1cc(C2CCCCC2)ccc1C1CCCCC1	47 µM	94 µM	47 µM	> 128	47 µM		94 µM	94 µM	
CC(C)c1ccc(C(=O)/C=C(\O)C(=O)O)c(C(C)C)c1	232 µM	232 µM	232 µM	> 128	464 µM				
O=C(O)/C(O)=C/C(=O)c1ccc(N2CCOCC2)cc1	> 128 µg/mL	> 128 µg/mL	> 128 µg/mL	> 128	> 128 µg/mL	> 128 µg/mL	> 128 µg/mL	> 128 µg/mL	> 128 µg/mL
COc1cc(C)c(C(=O)/C=C(\O)C(=O)O)cc1C	> 128 µg/mL	> 128 µg/mL	> 128 µg/mL	> 128	> 128 µg/mL	> 128 µg/mL	> 128 µg/mL	> 128 µg/mL	> 128 µg/mL
Cc1cc(C)c(C)c(C(=O)/C=C(\O)C(=O)O)c1C	> 128 µg/mL	> 128 µg/mL	> 128 µg/mL	> 128	> 128 µg/mL	> 128 µg/mL	> 128 µg/mL	> 128 µg/mL	516 µM
CCCCc1ccc(C(=O)/C=C(\O)C(=O)O)cc1	258 µM	258 µM	258 µM	> 128	258 µM	> 128 µg/mL	258 µM	258 µM	129 µM
O=C(O)/C(O)=C/C(=O)c1ccccc1			> 2660 µM	> 128					
COc1cccc(C(=O)/C=C(\O)C(=O)O)c1	> 128 µg/mL	> 128 µg/mL	> 128 µg/mL	> 128	> 128 µg/mL	> 128 µg/mL	> 128 µg/mL	> 128 µg/mL	> 128 µg/mL
O=C(O)/C(O)=C/C(=O)c1cccc(Br)c1	> 128 µg/mL	> 128 µg/mL	> 128 µg/mL	> 128	> 128 µg/mL	> 128 µg/mL	> 128 µg/mL	> 128 µg/mL	> 128 µg/mL
O=C(O)c1cn(C2CC2)c2cc(N3CCNCC3)c(F)cc2c1=O [CIPROFLOXACIN]	0.76 µM								1.5 µM
O=C(O)CCC(=O)c1ccc(-c2ccccc2)cc1 [FENBUFEN]	> 128 µg/mL	> 128 µg/mL	> 128 µg/mL	> 128	> 128 µg/mL		> 128 µg/mL	> 128 µg/mL	
C[C@H]1COc2c(N3CCN(C)CC3)c(F)cc3c(=O)c(C(=O)O)cn1c23 [LEVOFLOXACIN]	0.69 µM		5.53 µM						1.4 µM
COc1c(N2C[C@@H]3CCCN[C@@H]3C2)c(F)cc2c(=O)c(C(=O)O)cn(C3CC3)c12 [MOXIFLOXACIN]	0.31 µM		0.62 µM						
CCn1cc(C(=O)O)c(=O)c2cc(F)c(N3CCNCC3)cc21 [NORFLOXACIN]	> 128 µg/mL	3.3 µM	106 µM		> 128 µg/mL				6.3 µM
